Assay [1] concerns CCRF S-180. Kind of assay: Antitumor activity against mouse S-180 cells implanted in KM mouse assessed as tumor growth inhibition at 5 mg/kg, IG administered everyday for 7 days relative to control. It counts as functional. The settings on record: CCRF S-180, po, 168 h, time 7 day, read-out: TGI. The essentials: (§1)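 S-180 or H22 cells, about 2.5 × 10⁶ per mouse, injected s.c. in the right axilla of wild-type KM mice. Randomized after 24 h and dosed intragastrically for 7 days; sacrificed 24 h after the last dose. TGI = (W_C − W_T)/W_C × 100% from average tumor weight. n = 8; one-way ANOVA vs vehicle.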

Assay [2] is described as follows: Cytotoxicity against human HO-8910 cells assessed as reduction in cell viability by sulforhodamine B assay. It counts as functional, cell-based. In outline: (§2)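 Cells were kept in RPMI-1640 with 10% FBS, 2 mM L-glutamine, 50 μM β-mercaptoethanol and penicillin/streptomycin, at 37 °C in 5% CO2. SRB assay used 100, 10, 1, 0.1 and 0.01 μM, each in triplicate. Percent inhibition was calculated against solvent control OD. IC50 came from Logit curve fitting and is the mean of three independent experiments.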
(In SRB staining, fixed cells bind dye roughly in proportion to their protein.)

In another assay the test system is HMEC-1. The assay is described as follows: Antiproliferative activity against human HMEC-1 cells assessed as inhibition of proliferation by SRB method. It counts as functional, cell-based. The essentials:
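HMEC-1 endothelial cells seeded and exposed to compound. Proliferation read by SRB and migration by Transwell. IC50 calculated from three independent experiments.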

The test system of the next assay is H22. Kind of assay: Antitumor activity against mouse H22 cells implanted in KM mouse assessed as tumor growth inhibition at 0.5 mg/kg, IG administered everyday for 7 days relative to control. It counts as functional. The settings on record: H22, po, 168 h, time 7 day, read-out: TGI. In outline: as §1
A further assay deals with A549. Kind of assay: Cytotoxicity against human A549 cells assessed as reduction in cell viability by sulforhodamine B assay. It counts as functional, cell-based. In outline:
as §2

For assay [3], the system named is HCT-116. Kind of assay: Induction of apoptosis in human HCT-116 cells assessed as decrease in viable cells measured upto 2 times of IC50 concentration by annexin V staining based flow cytometry analysis. It counts as functional, cell-based. In outline:
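HCT-116 cells treated with vehicle or three compound concentrations, collected, and stained with Annexin V-FITC and propidium iodide in the dark at 4 °C. Flow cytometry quadrants: Q4 live, Q3 early apoptotic, Q2 late apoptotic, Q1 necrotic. n = 3; ANOVA vs vehicle.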

Assay [4] has as its system CCRF S-180. Kind of assay: Antitumor activity against mouse S-180 cells implanted in KM mouse assessed as tumor growth inhibition at 0.5 mg/kg, IG administered everyday for 7 days relative to control. It counts as functional. The conditions noted are these: CCRF S-180, po, 168 h, time 7 day, read-out: TGI. In outline: as §1
The subject of assay [5] is HCT-116. Kind of assay: Induction of apoptosis in human HCT-116 cells assessed as apoptotic nuclei cells measured upto 2 times of IC50 concentration for 24 hrs by Hoechst staining method. Type of assay: functional, cell-based. In outline: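 HCT-116 cells treated with vehicle or three compound concentrations, then stained with Hoechst 33258. Nuclei examined by inverted fluorescence microscopy at ×400 in five random fields. Apoptotic cells expressed as % of cells counted. n = 3; ANOVA vs vehicle.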

A further assay has as its system HL-60. Kind of assay: Cytotoxicity against human HL-60 cells assessed as reduction in cell viability by sulforhodamine B assay. Type of assay: functional, cell-based. In outline: as §2
The subject of a further assay is Candida parapsilosis. Kind of assay: Antifungal activity against clinical strain Candida parapsilosis by microplate reader assay. It counts as functional. The conditions noted are these: Lodderomyces parapsilosis. The essentials:
(§3)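 Broth microdilution read by optical density at 630 nm. MIC80 is the first well with about 80% less growth than the drug-free well. Each concentration was run in three replicate wells, and values are means of three independent experiments.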

The subject of the next assay is Candida tropicalis. Kind of assay: Antifungal activity against clinical strain Candida tropicalis by microplate reader assay. It counts as functional. The essentials: as §3
Assay [6] concerns Mus musculus. The assay is described as follows: Immunomodulatory activity in cyclophosphamide-immunosuppressed KM mouse assessed as improved thymus index in at 50 to 500 mg/kg, IG once daily measured after 14 days. Type of assay: functional, organism-based. The conditions noted are these: dose 50-500 mg/kg, time 14.0 day. In outline:
(§4)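 KM mice dosed intragastrically at 5, 50 or 500 mg/kg; vehicle 0.5% CMC-Na. After five doses, immunized i.p. with 0.2 mL 20% rabbit erythrocytes, and dosing continued for 8 days. CTX 30 mg/kg i.p. on days 2, 4 and 6 after immunization. 1 h after the last dose, spleen and thymus weighed; index in g/kg. n = 8.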

The subject of assay [7] is Bel-7402. The assay is described as follows: Antitumor activity against human Bel-7402 cells implanted in BALB/c-nu mouse assessed as T/C ratio at 5 mg/kg, IG administered everyday for 7 days relative to control. The settings on record: time 7 day. It counts as functional.
The subject of assay [8] is Mus musculus. Kind of assay: Immunomodulatory activity in cyclophosphamide-immunosuppressed KM mouse assessed as improved spleen index in at 50 to 500 mg/kg, IG once daily measured after 14 days. It counts as functional, organism-based. The conditions noted are these: dose 50-500 mg/kg, time 14.0 day. The essentials: as §4
Assay [9] relates to Bel-7402. Kind of assay: Antitumor activity against human Bel-7402 cells implanted in BALB/c-nu mouse assessed as T/C ratio at 500 mg/kg, IG administered everyday for 7 days relative to control. The conditions noted are these: time 7 day. It counts as functional.
Assay [10] concerns Bel-7402. The assay is described as follows: Cytotoxicity against human Bel-7402 cells assessed as reduction in cell viability by sulforhodamine B assay. It counts as functional, cell-based. The essentials: as §2

Molecules are shown by their SMILES. Calls of active or inactive are those of the source. The rule behind the calls is not given here.

Broadly, the IC50 is the concentration needed to halve the response being measured. In general, MIC80 refers to an inhibitory concentration at the 80% level, which refers to growth in some studies and to a panel of isolates in others. The T/C is the ratio of treated to control. Regarding `C=C(C)CCC[C@]1(C)OC(=O)[C@]23CC[C@@H]4C(=CCC5C(C)(C)[C@@H](O[C@@H]6OC[C@@H](OS(=O)(=O)[O-])[C@H](O)[C@H]6O[C@@H]6O[C@H](C)[C@@H](O[C@@H]7OC[C@@H](O)[C@H](O[C@@H]8O[C@H](CO)[C@@H](O)[C@H](OC)[C@H]8O)[C@H]7O)[C@H](O)[C@H]6O)CC[C@@]54C)[C@]2(C)C[C@H](OC(C)=O)[C@@H]31.[Na+]` (stereo partly specified), in the assay with CCRF S-180 [1], the inhibition in vivo at 5 mg/kg worked out at 44.2%. Moreover, the concentration for half-maximal inhibition (IC50) was 1940 nM in assay [2]; 1600 nM in the assay with HMEC-1; 1270 nM in the assay with A549; 600 nM with HL-60; 1450 nM in the assay with Bel-7402 [10]. For the same compound, the inhibition in vivo at 0.5 mg/kg came out at 22.1% in the assay on H22 and 21.6% in the assay on CCRF S-180 [4]. Moreover, in the assay on HCT-116 [3], the outcome was inactive. The outcome in the assay with HCT-116 [5], with Mus musculus [6] and in the assay on Mus musculus [8] was Active. Besides, the figures for the MIC80 with Candida parapsilosis and in the assay with Candida tropicalis were 4 µg/mL and 8 µg/mL, respectively. Besides, the T/C turned out to be 45% with Bel-7402 [7] and 32% with Bel-7402 [9].
